According to ChEMBL document CHEMBL4813921, “Optimization of WZ4003 as NUAK inhibitors against human colorectal cancer” (Eur J Med Chem, 2021):
Active and inactive are the calls of the source. The rule behind the calls is not given here.

Tests used:
[1] = biological target: T1, NUAK family SNF1-like kinase 1 (Homo sapiens) (UniProt O60285); test: Inhibition of NUAK1 (unknown origin) at 10 uM using CHKtide as substrate in presence of ATP measured after 60 mins by ADP-Glo assay
T1 sequence (whole entry): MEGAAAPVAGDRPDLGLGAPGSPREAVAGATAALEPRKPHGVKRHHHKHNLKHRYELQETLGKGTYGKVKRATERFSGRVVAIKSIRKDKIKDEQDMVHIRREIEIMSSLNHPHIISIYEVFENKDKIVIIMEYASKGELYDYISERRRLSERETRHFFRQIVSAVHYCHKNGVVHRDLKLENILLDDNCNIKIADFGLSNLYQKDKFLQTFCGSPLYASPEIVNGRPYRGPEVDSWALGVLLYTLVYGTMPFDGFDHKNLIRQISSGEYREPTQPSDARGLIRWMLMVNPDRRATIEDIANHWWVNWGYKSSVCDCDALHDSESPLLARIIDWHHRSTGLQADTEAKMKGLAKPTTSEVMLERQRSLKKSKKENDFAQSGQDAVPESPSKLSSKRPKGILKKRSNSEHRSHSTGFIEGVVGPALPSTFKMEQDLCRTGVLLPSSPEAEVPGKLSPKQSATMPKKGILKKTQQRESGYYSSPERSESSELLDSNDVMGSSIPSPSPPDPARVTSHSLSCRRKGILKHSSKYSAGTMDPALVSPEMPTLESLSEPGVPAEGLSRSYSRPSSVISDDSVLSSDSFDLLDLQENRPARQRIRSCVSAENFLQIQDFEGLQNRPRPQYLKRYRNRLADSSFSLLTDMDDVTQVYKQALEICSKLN

SW480 [2] = test: Antiproliferative activity against human SW480 cells assessed as reduction in cell viability at 10 uM measured after 1 to 5 days by MTT assay relative to control; format: functional, cell-based; settings: time 1-5 day
Outline: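 MTT viability read daily over 1–5 days of exposure to 10 μM compound; mean ± SD, n = 3.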

HCT-116 [3] = test: Inhibition of colony formation in human HCT-116 cells measured after 14 days by crystal violet staining based microcopic analysis; format: functional, cell-based; settings: dose 0.5-2 µM, time 14.0 day
Outline: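 Clonogenic assay with 14-day exposure to a range of compound concentrations; colonies stained with crystal violet and imaged by microscopy; compared with untreated cells.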

HCT-116 [4] = test: Antiproliferative activity against human HCT-116 cells at 2.5 to 10 uM measured after 48 hrs by EdU staining based assay; format: functional, cell-based; settings: dose 2.5-10 µM
Outline: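 Cells exposed to a range of compound concentrations for 48 h, then EdU click-chemistry staining with DAPI counterstain. Confocal high-content imaging; DAPI-positive nuclei counted as total and EdU-positive as proliferating.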

U2OS [5] = test: Induction of cell cycle arrest in human U2OS cells assessed as increase in accumulation at G2/M phase at 10 uM measured after 48 hrs by PI/RNaseA staining based flow cytometry assay; format: functional
U2OS [6] = test: Induction of cell cycle arrest in human U2OS cells assessed as reduction in accumulation at G1 phase at 10 uM measured after 48 hrs by PI/RNaseA staining based flow cytometry assay; format: functional
U2OS [7] = test: Induction of cell cycle arrest in human U2OS cells assessed as reduction in accumulation at S phase at 10 uM measured after 48 hrs by PI/RNaseA staining based flow cytometry assay; format: functional
HCT-116 [8] = test: Induction of cell cycle arrest in human HCT-116 cells assessed as reduction in accumulation at G1 phase at 10 uM measured after 48 hrs by PI/RNaseA staining based flow cytometry assay; format: functional
HCT-116 [9] = test: Induction of cell cycle arrest in human HCT-116 cells assessed as reduction in accumulation at S phase at 10 uM measured after 48 hrs by PI/RNaseA staining based flow cytometry assay; format: functional
U2OS [10] = test: Induction of ROS generation in human U2OS cells at 10 uM measured after 48 hrs by DCFH-DA staining based flow cytometry method; format: functional, cell-based
Outline: (§1)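 Cells treated at 10 μM for 48 h, ROS measured by flow cytometry. Fluorescence intensity expressed relative to vehicle-treated controls; mean ± SEM from 3 independent experiments.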

HCT-116 [11] = test: Induction of ROS generation in human HCT-116 cells at 10 uM measured after 48 hrs by DCFH-DA staining based flow cytometry method; format: functional, cell-based; outline: as §1
SW480 [12] = test: Induction of ROS generation in human SW480 cells at 10 uM measured after 48 hrs by DCFH-DA staining based flow cytometry method; format: functional, cell-based; outline: as §1
U2OS [13] = test: Induction of apoptosis in human U2OS cells assessed as viable cells at 10 uM measured after 48 hrs by Annexin V-FITC/PI staining based flow cytometry method (reference value: 95.5%); format: functional; settings: read-out: Activity
U2OS [14] = test: Induction of apoptosis in human U2OS cells assessed as early apoptotic cells at 10 uM measured after 48 hrs by Annexin V-FITC/PI staining based flow cytometry method (reference value: 2.8%); format: functional
U2OS [15] = test: Induction of apoptosis in human U2OS cells assessed as late apoptotic cells at 10 uM measured after 48 hrs by Annexin V-FITC/PI staining based flow cytometry method (reference value: 1.3%); format: functional
HCT-116 [16] = test: Induction of apoptosis in human HCT-116 cells assessed as viable cells at 10 uM measured after 48 hrs by Annexin V-FITC/PI staining based flow cytometry method (reference value: 95.4%); format: functional; settings: read-out: Activity
HCT-116 [17] = test: Induction of apoptosis in human HCT-116 cells assessed as early apoptotic cells at 10 uM measured after 48 hrs by Annexin V-FITC/PI staining based flow cytometry method (reference value: 0.8%); format: functional
[18] = Toxicity against BALB/c-nu/nu mouse xenografted with human SW480 cells assessed as body weight at 10 to 20 mg/kg, ip administered every 2 days for 18 days; format: organism-based; settings: in vivo, 432 h, dose 10-20 mg/kg, time 18 day
Outline: (§2)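 SW480 xenografts in nude mice, randomized at 100 mm3 tumour volume into four groups of six. Dosed ip at 10 or 20 mg/kg every two days for 18 days, with vehicle group. Tumour volume and body weight recorded every two days; tumours weighed at end; means ± SD (n = 6).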

SW480 [19] = test: Antitumour activity against human SW480 cells xenografted in Balb/c-nu/nu mouse assessed as reduction in tumor weight at 10 to 20 mg/kg, ip administered every 2 days for 18 days; format: functional, organism-based; settings: dose 10-20 mg/kg, time 18.0 day; outline: as §2
[20] = Toxicity against BALB/c-nu/nu mouse xenografted with human SW480 cells assessed as morphological changes in spleen at 10 to 20 mg/kg, ip administered every 2 days for 18 days by H and E staining based analysis; format: organism-based; settings: in vivo, 432 h, dose 10-20 mg/kg, time 18 day
Outline: (§3)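 After 18 days of ip dosing every two days in SW480-xenografted nude mice, heart, liver, spleen, lung and kidney harvested, sectioned, HE-stained, examined at ×400.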

[21] = Toxicity against BALB/c-nu/nu mouse xenografted with human SW480 cells assessed as morphological changes in lung at 10 to 20 mg/kg, ip administered every 2 days for 18 days by H and E staining based analysis; format: organism-based; settings: in vivo, 432 h, dose 10-20 mg/kg, time 18 day; outline: as §3
[22] = Toxicity against BALB/c-nu/nu mouse xenografted with human SW480 cells assessed as morphological changes in kidney at 10 to 20 mg/kg, ip administered every 2 days for 18 days by H and E staining based analysis; format: organism-based; settings: in vivo, 432 h, dose 10-20 mg/kg, time 18 day; outline: as §3

Question: Which inhibition [1] does the source give for `CCC(=O)Nc1cccc(Oc2nc(Nc3ccc(N4CCN(C)CC4)cc3)ncc2Cl)c1` here?
Answer: 92.9%

Question: What about the Activity (SW480 [2]) of the same compound?
Answer: Active

Question: What about the inhibition (HCT-116 [3]) of the same compound?
Answer: Dose-Dependent Effect

Question: And the Activity (HCT-116 [4])?
Answer: Active

Question: What about the Activity (U2OS [5]) of the same compound?
Answer: Active

Question: And the Activity (U2OS [6])?
Answer: Active

Question: What about the Activity (U2OS [7]) of the same compound?
Answer: Active

Question: And the Activity (HCT-116 [8])?
Answer: Active

Question: And the Activity (HCT-116 [9])?
Answer: Active

Question: What about the Activity (U2OS [10]) of the same compound?
Answer: Active

Question: And the Activity (HCT-116 [11])?
Answer: Active

Question: What about the Activity (SW480 [12]) of the same compound?
Answer: Active

Question: What about the viability at 10 µM (U2OS [13]) of the same compound?
Answer: 81.6%

Question: What about the Activity (U2OS [14]) of the same compound?
Answer: 12.9%

Question: And the Activity (U2OS [15])?
Answer: 4.8%

Question: What about the viability at 10 µM (HCT-116 [16]) of the same compound?
Answer: 46%

Question: What about the Activity (HCT-116 [17]) of the same compound?
Answer: 3.9%

Question: And the Activity [18]?
Answer: Non-Toxic

Question: What about the Activity (SW480 [19]) of the same compound?
Answer: Active

Question: What about the Activity [20] of the same compound?
Answer: Non-Toxic

Question: What about the Activity [21] of the same compound?
Answer: Non-Toxic

Question: What about the Activity [22] of the same compound?
Answer: Non-Toxic
